Data as given in ChEMBL document CHEMBL1142148, “Antibiotic susceptibility profile of bifidobacteria as affected by oxgall, acid, and hydrogen peroxide stress” (2007).

Assays:
Bifidobacterium longum [1] = experiment: Antimicrobial activity against Bifidobacterium longum ATCC 15708; type: functional
Outline: (§1)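 Broth microdilution in MRS plus 0.05% L-cysteine-HCl. Mid-log culture adjusted to OD650 0.1, giving about 2.5 × 10^4 to 5.0 × 10^4 CFU/well, then added to twofold serial dilutions of agent. Plates incubated anaerobically at 37°C for 18 h and read at OD650. MIC is the lowest concentration matching the uninoculated blank OD, taken as the median of four repeats.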

Bifidobacterium breve [2] = experiment: Antimicrobial activity against Bifidobacterium breve R0070; type: functional; outline: as §1
Bifidobacterium bifidum [3] = experiment: Antimicrobial activity against 90 mins oxgall-stressed Bifidobacterium bifidum ATCC 15696 after 18 hrs; type: functional
Outline: (§2)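 Cells pelleted from mid-log MRS culture and resuspended in MRS (initial pH 6.5) with 0.3% (wt/vol) oxgall for 90 min anaerobically at 37°C. They were then regrown in MRS pH 6.5 for 24 h (footnote: 18 h) anaerobically and tested for MIC by the same broth microdilution assay. Median of four repetitions.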

Bifidobacterium bifidum [4] = experiment: Antimicrobial activity against 90 mins hydrogen peroxide-stressed Bifidobacterium bifidum R0071 after 18 hrs; type: functional
Outline: (§3)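 Stress applied for 90 min at 37°C under anaerobic conditions, using MRS (initial pH 6.5) containing H2O2 at each strain's own inhibitory concentration. The H2O2 level was set beforehand by microplate tolerance testing. Challenged cells were regrown in MRS for 24 h (footnote: 18 h) before MIC testing by broth microdilution. Median of four repetitions.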

[5] = Antimicrobial activity against 90 mins oxgall-stressed Bifidobacterium infantis ATCC 15697 after 18 hrs; type: functional, Bifidobacterium longum subsp. infantis; conditions: Bifidobacterium longum; outline: as §2
[6] = system: Bifidobacterium pseudolongum; experiment: Antimicrobial activity against 90 mins oxgall-stressed Bifidobacterium pseudolongum ATCC 25562 after 18 hrs; type: functional; outline: as §2
Bifidobacterium longum [7] = experiment: Antimicrobial activity against 90 mins oxgall-stressed Bifidobacterium longum ATCC 15707 after 18 hrs; type: functional; outline: as §2
Bifidobacterium breve [8] = experiment: Antimicrobial activity against 90 mins hydrogen peroxide-stressed Bifidobacterium breve R0070 after 18 hrs; type: functional; outline: as §3
[9] = system: Bifidobacterium pseudolongum; experiment: Antimicrobial activity against Bifidobacterium pseudolongum ATCC 25562; type: functional; outline: as §1
Bifidobacterium longum [10] = experiment: Antimicrobial activity against Bifidobacterium longum ATCC 15707; type: functional; outline: as §1
Bifidobacterium breve [11] = experiment: Antimicrobial activity against 90 mins hydrogen peroxide-stressed Bifidobacterium breve ATCC 15700 after 18 hrs; type: functional; outline: as §3
Bifidobacterium animalis [12] = experiment: Antimicrobial activity against Bifidobacterium animalis ATCC 27536; type: functional; outline: as §1
Bifidobacterium breve [13] = experiment: Antimicrobial activity against Bifidobacterium breve ATCC 15700; type: functional; outline: as §1
Bifidobacterium longum [14] = experiment: Antimicrobial activity against 60 min 1 M HCl-stressed Bifidobacterium longum ATCC 15707 after 18 hrs; type: functional
Outline: (§4)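 Mid-log MRS culture pelleted and resuspended in MRS broth brought to pH 2.0 with 1 M HCl, held anaerobically at 37°C for 60 min, then subcultured in MRS (pH 6.5) for 24 h anaerobically before MIC testing by broth microdilution (as for unstressed cells). Table footnote gives 18 h anaerobic regrowth after the stress. MIC is the median of four repetitions.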

Bifidobacterium longum [15] = experiment: Antimicrobial activity against 90 mins hydrogen peroxide-stressed Bifidobacterium longum ATCC 15708 after 18 hrs; type: functional; outline: as §3
Bifidobacterium breve [16] = experiment: Antimicrobial activity against 90 mins oxgall-stressed Bifidobacterium breve R0070 after 18 hrs; type: functional; outline: as §2
Bifidobacterium longum [17] = experiment: Antimicrobial activity against 90 mins hydrogen peroxide-stressed Bifidobacterium longum ATCC 15707 after 18 hrs; type: functional; outline: as §3
Bifidobacterium longum [18] = experiment: Antimicrobial activity against 60 min 1 M HCl-stressed Bifidobacterium longum P/N 601377 after 18 hrs; type: functional; outline: as §4
Bifidobacterium animalis [19] = experiment: Antimicrobial activity against 90 mins oxgall-stressed Bifidobacterium animalis ATCC 27536 after 18 hrs; type: functional; outline: as §2
Bifidobacterium longum [20] = experiment: Antimicrobial activity against 60 min 1 M HCl-stressed Bifidobacterium longum R0175 after 18 hrs; type: functional; outline: as §4
[21] = system: Bifidobacterium thermophilum; experiment: Antimicrobial activity against 90 mins oxgall-stressed Bifidobacterium thermophilum ATCC 25866 after 18 hrs; type: functional; outline: as §2
Bifidobacterium bifidum [22] = experiment: Antimicrobial activity against 60 min 1 M HCl-stressed Bifidobacterium bifidum BB12 after 18 hrs; type: functional; outline: as §4
Bifidobacterium bifidum [23] = experiment: Antimicrobial activity against 90 mins oxgall-stressed Bifidobacterium bifidum R0071 after 18 hrs; type: functional; outline: as §2
Bifidobacterium longum [24] = experiment: Antimicrobial activity against 90 mins oxgall-stressed Bifidobacterium longum P/N 601377 after 18 hrs; type: functional; outline: as §2
Bifidobacterium bifidum [25] = experiment: Antimicrobial activity against 60 min 1 M HCl-stressed Bifidobacterium bifidum R0071 after 18 hrs; type: functional; outline: as §4
Bifidobacterium longum [26] = experiment: Antimicrobial activity against 90 mins oxgall-stressed Bifidobacterium longum ATCC 15708 after 18 hrs; type: functional; outline: as §2
Bifidobacterium longum [27] = experiment: Antimicrobial activity against 90 mins hydrogen peroxide-stressed Bifidobacterium longum R0175 after 18 hrs; type: functional; outline: as §3
[28] = Antimicrobial activity against Bifidobacterium infantis ATCC 15697; type: functional, Bifidobacterium longum subsp. infantis; conditions: Bifidobacterium longum; outline: as §1
Bifidobacterium longum [29] = experiment: Antimicrobial activity against 90 mins hydrogen peroxide-stressed Bifidobacterium longum P/N 601377 after 18 hrs; type: functional; outline: as §3
Bifidobacterium bifidum [30] = experiment: Antimicrobial activity against 90 mins hydrogen peroxide-stressed Bifidobacterium bifidum BB12 after 18 hrs; type: functional; outline: as §3
Bifidobacterium bifidum [31] = experiment: Antimicrobial activity against Bifidobacterium bifidum ATCC 15696; type: functional; outline: as §1
[32] = system: Bifidobacterium pseudolongum; experiment: Antimicrobial activity against 60 min 1 M HCl-stressed Bifidobacterium pseudolongum ATCC 25562 after 18 hrs; type: functional; outline: as §4
[33] = system: Bifidobacterium thermophilum; experiment: Antimicrobial activity against Bifidobacterium thermophilum ATCC 25866; type: functional; outline: as §1
Bifidobacterium animalis [34] = experiment: Antimicrobial activity against 60 min 1 M HCl-stressed Bifidobacterium animalis ATCC 27536 after 18 hrs; type: functional; outline: as §4
Bifidobacterium longum [35] = experiment: Antimicrobial activity against Bifidobacterium longum R0175; type: functional; outline: as §1
Bifidobacterium bifidum [36] = experiment: Antimicrobial activity against 90 mins oxgall-stressed Bifidobacterium bifidum BB12 after 18 hrs; type: functional; outline: as §2
Bifidobacterium bifidum [37] = experiment: Antimicrobial activity against Bifidobacterium bifidum R0071; type: functional; outline: as §1
Bifidobacterium breve [38] = experiment: Antimicrobial activity against 60 min 1 M HCl-stressed Bifidobacterium breve ATCC 15700 after 18 hrs; type: functional; outline: as §4
[39] = Antimicrobial activity against 60 min 1 M HCl-stressed Bifidobacterium infantis ATCC 15697 after 18 hrs; type: functional, Bifidobacterium longum subsp. infantis; conditions: Bifidobacterium longum; outline: as §4
Bifidobacterium breve [40] = experiment: Antimicrobial activity against 90 mins oxgall-stressed Bifidobacterium breve ATCC 15700 after 18 hrs; type: functional; outline: as §2
[41] = system: Bifidobacterium thermophilum; experiment: Antimicrobial activity against 90 mins hydrogen peroxide-stressed Bifidobacterium thermophilum ATCC 25866 after 18 hrs; type: functional; outline: as §3
Bifidobacterium longum [42] = experiment: Antimicrobial activity against 90 mins oxgall-stressed Bifidobacterium longum R0175 after 18 hrs; type: functional; outline: as §2
[43] = system: Bifidobacterium thermophilum; experiment: Antimicrobial activity against 60 min 1 M HCl-stressed Bifidobacterium thermophilum ATCC 25866 after 18 hrs; type: functional; outline: as §4
Bifidobacterium longum [44] = experiment: Antimicrobial activity against Bifidobacterium longum P/N 601377; type: functional; outline: as §1
Bifidobacterium animalis [45] = experiment: Antimicrobial activity against 90 mins hydrogen peroxide-stressed Bifidobacterium animalis ATCC 27536 after 18 hrs; type: functional; outline: as §3
Bifidobacterium bifidum [46] = experiment: Antimicrobial activity against Bifidobacterium bifidum BB12; type: functional; outline: as §1
Bifidobacterium breve [47] = experiment: Antimicrobial activity against 60 min 1 M HCl-stressed Bifidobacterium breve R0070 after 18 hrs; type: functional; outline: as §4

Measured: MIC

NC[C@H]1O[C@H](O[C@H]2[C@H](O)[C@@H](O[C@H]3O[C@H](CO)[C@@H](O)[C@H](N)[C@H]3O)[C@H](N)C[C@@H]2N)[C@H](O)[C@@H](O)[C@@H]1O [KANAMYCIN]
125 µg/mL: Bifidobacterium bifidum [3]
250 µg/mL: Bifidobacterium longum [7] | Bifidobacterium longum [18] | Bifidobacterium longum [20] | Bifidobacterium bifidum [22] | Bifidobacterium longum [24] | Bifidobacterium longum [29] | [32] | Bifidobacterium longum [44]
> 500 µg/mL: [5] | [9] | Bifidobacterium breve [11] | Bifidobacterium breve [13] | [28] | Bifidobacterium bifidum [31] | [33] | Bifidobacterium bifidum [46]
0.98 µg/mL: Bifidobacterium bifidum [25]
500 µg/mL: all other assays above

NC[C@@H]1O[C@H](O[C@H]2[C@@H](O)[C@H](O[C@@H]3[C@@H](O)[C@H](N)C[C@H](N)[C@H]3O[C@H]3O[C@H](CO)[C@@H](O)[C@H](O)[C@H]3N)O[C@@H]2CO)[C@H](N)[C@@H](O)[C@@H]1O [PAROMOMYCIN]
500 µg/mL: Bifidobacterium bifidum [3] | [5] | [6] | Bifidobacterium breve [11] | Bifidobacterium longum [14] | Bifidobacterium longum [17] | Bifidobacterium longum [26] | Bifidobacterium bifidum [30] | Bifidobacterium animalis [34] | [41] | [43] | Bifidobacterium animalis [45]
125 µg/mL: Bifidobacterium bifidum [4] | Bifidobacterium longum [7] | Bifidobacterium breve [16] | Bifidobacterium animalis [19] | Bifidobacterium bifidum [22] | Bifidobacterium bifidum [23] | Bifidobacterium longum [29] | Bifidobacterium breve [38] | Bifidobacterium longum [42]
62.5 µg/mL: Bifidobacterium longum [24]
250 µg/mL: all other assays above

CC1(C)S[C@@H]2[C@H](NC(=O)Cc3ccccc3)C(=O)N2[C@H]1C(=O)O [PENICILLIN G]
3.9 µg/mL: Bifidobacterium longum [35] | Bifidobacterium bifidum [37]
1.9 µg/mL: Bifidobacterium breve [2] | Bifidobacterium bifidum [25] | Bifidobacterium breve [47]
0.98 µg/mL: all other assays above
